# ChEMBL document CHEMBL4024777, “Discovery of LY3104607: A Potent and Selective G Protein-Coupled Receptor 40 (GPR40) Agonist with Optimized Pharmacokinetic Properties to Support Once Daily Oral Treatment in Patients with Type 2 Diabetes Mellitus” (J Med Chem, 2018)
# Active and inactive are the calls of the source. The rule behind the calls is not given here.
# Assays:
# [1] = biological target: Free fatty acid receptor 1 (Rattus norvegicus) (UniProt Q8K3T4); assay: Agonist activity at rat PK-tagged GPR40 expressed in human U2OS cells assessed as EA-tagged beta-arrestin recruitment after 90 mins in presence of 1 % heat inactivated FBS by beta-galactosidase reporter gene assay relative to untreated control; assay type: cell-based
# Free fatty acid receptor 1 (Rattus norvegicus), sequence (Q8K3T4 whole entry): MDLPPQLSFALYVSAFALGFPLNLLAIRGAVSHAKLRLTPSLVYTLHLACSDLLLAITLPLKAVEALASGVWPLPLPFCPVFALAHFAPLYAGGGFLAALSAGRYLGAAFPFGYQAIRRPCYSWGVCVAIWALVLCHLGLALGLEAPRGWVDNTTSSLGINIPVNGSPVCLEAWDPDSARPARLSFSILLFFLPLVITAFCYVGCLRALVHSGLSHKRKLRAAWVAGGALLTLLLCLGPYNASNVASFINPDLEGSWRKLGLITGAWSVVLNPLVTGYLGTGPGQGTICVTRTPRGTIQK
# [2] = Volume of distribution at steady state in Sprague-Dawley rat at 1 mg/kg, iv; assay type: ADME, organism-based; settings: in vivo, read-out: Vdss
# [3] = Metabolic stability in rat microsomes assessed as compound metabolized after 30 mins; assay type: ADME, Microsome; settings: read-out: Drug metabolism
# How it was run: (§1)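 Compound incubated 30 min with liver microsomes from mouse, rat, dog or human. Percent of compound metabolized recorded, as mean (SEM, n).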
# [4] = Intrinsic clearance in human hepatocytes; assay type: ADME, cell-based, Hepatocyte
# [5] = AUC (0 to 24 hrs) in Beagle dog at 3 mg/kg, po; assay type: ADME, organism-based, Canis lupus familiaris; parameters: time < 24 hr, dose 3 mg/kg, route oral; settings: in vivo
# [6] = Half life in Sprague-Dawley rat at 1 mg/kg, po; assay type: ADME, organism-based; settings: in vivo
# [7] = biological target: T1, Peroxisome proliferator-activated receptor delta (Homo sapiens) (UniProt Q03181); assay: Agonist activity at GAL4-fused human PPARdelta expressed in African green monkey CV1 cells up to 30 uM after 24 hrs by luciferase reporter gene assay; assay type: cell-based
# T1 sequence (whole entry): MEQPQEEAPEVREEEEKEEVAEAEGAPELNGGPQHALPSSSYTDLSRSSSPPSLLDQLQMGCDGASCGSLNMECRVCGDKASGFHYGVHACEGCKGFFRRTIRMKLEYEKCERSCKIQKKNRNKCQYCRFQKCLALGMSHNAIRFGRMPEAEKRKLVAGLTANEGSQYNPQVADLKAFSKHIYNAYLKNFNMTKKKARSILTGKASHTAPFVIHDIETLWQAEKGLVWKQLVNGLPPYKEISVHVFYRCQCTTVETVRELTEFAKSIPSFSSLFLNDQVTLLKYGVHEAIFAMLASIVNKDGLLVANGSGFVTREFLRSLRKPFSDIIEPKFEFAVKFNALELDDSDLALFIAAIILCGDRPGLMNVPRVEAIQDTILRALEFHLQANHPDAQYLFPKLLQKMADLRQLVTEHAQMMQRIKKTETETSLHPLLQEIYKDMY
# How it was run: (§2)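 PPAR alpha, delta and gamma binding and functional activity were each tested at concentrations up to 30 µM.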
# [8] = biological target: T2, Peroxisome proliferator-activated receptor alpha (Homo sapiens) (UniProt Q07869); assay: Displacement of [3H]-agonist from human PPARalpha expressed in baculovirus infecetd Sf9 cells system up to 30 uM after 10 hrs in presence of DR2 by scintillation proximity assay; how it was run: as §2
# T2 sequence (whole entry): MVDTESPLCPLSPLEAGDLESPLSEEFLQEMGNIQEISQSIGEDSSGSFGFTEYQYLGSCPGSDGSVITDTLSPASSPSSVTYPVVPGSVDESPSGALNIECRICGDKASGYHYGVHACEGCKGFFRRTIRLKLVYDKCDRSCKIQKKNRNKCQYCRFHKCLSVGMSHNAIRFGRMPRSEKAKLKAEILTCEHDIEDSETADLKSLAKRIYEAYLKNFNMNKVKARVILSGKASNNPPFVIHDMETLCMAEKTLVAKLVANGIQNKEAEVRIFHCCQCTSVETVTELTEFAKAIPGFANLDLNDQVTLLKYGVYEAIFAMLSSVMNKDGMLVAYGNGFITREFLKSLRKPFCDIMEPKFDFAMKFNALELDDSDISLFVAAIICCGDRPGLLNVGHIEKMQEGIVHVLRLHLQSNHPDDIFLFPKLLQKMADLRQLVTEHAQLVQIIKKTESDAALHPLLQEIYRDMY
# [9] = Half life in Beagle dog at 3 mg/kg, po; assay type: ADME, organism-based, Canis lupus familiaris; settings: in vivo
# [10] = Drug metabolism in mouse hepatocytes assessed as glucuronidation; assay type: ADME, cell-based, Hepatocyte
# [11] = Cmax in Beagle dog at 300 mg/kg, po; assay type: ADME, organism-based, Canis lupus familiaris; parameters: dose 300 mg/kg, route oral; settings: in vivo
# [12] = Cmax in Beagle dog at 3 mg/kg, po; assay type: ADME, organism-based, Canis lupus familiaris; parameters: dose 3 mg/kg, route oral; settings: in vivo
# [13] = Volume of distribution at steady state in Beagle dog at 1 mg/kg, iv; assay type: ADME, organism-based, Canis lupus familiaris; settings: in vivo, read-out: Vdss
# [14] = AUC (0 to 24 hrs) in Beagle dog at 1 mg/kg, iv; assay type: ADME, organism-based, Canis lupus familiaris; parameters: time < 24 hr, dose 1 mg/kg, route intravenous; settings: in vivo
# [15] = biological target: Free fatty acid receptor 1 (Rattus norvegicus) (UniProt Q8K3T4); assay: Agonist activity at GPR40 in Sprague-Dawley rat islets assessed as potentiation of glucose-stimulated insulin secretion at 1 to 10 uM in presence of […] glucose by ELISA
# [16] = biological target: T3, Free fatty acid receptor 1 (Homo sapiens, UniProt O14842); assay: Agonist activity at human GPR40 receptor expressed in HEK293 cells assessed as increase in intracellular calcium flux after 2.5 hrs measured over 3 mins by calcium 4 dye-based FLIPR assay; assay type: functional, cell-based
# T3 sequence (O14842 whole entry): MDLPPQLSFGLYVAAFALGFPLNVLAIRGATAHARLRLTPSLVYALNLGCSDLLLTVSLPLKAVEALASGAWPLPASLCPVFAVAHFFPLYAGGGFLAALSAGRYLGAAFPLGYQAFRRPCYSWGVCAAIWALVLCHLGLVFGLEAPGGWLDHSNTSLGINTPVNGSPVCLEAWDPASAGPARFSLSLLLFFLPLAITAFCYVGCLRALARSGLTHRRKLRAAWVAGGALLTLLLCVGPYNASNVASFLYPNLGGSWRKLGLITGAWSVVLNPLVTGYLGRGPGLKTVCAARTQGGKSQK
# How it was run: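 Calcium flux was read by FLIPR in cells carrying recombinant human GPR40. Percent stimulation is relative to the response to 100 µM linoleic acid. EC50 is reported with SEM and n.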
# [17] = biological target: Free fatty acid receptor 1 (Rattus norvegicus, UniProt Q8K3T4); assay: Agonist activity at rat PK-tagged GPR40 expressed in human U2OS cells assessed as EA-tagged beta-arrestin recruitment after 90 mins in presence of 1 % heat inactivated FBS by beta-galactosidase reporter gene assay; assay type: cell-based
# Free fatty acid receptor 1 (Rattus norvegicus, UniProt Q8K3T4), sequence (Q8K3T4 whole entry): as the sequence (Q8K3T4 whole entry) above
# How it was run: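 β-Arrestin recruitment used rat GPR40 in the presence of 1% FBS. EC50 and % maximal stimulation are reported with SEM and n.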
# [18] = Metabolic stability in dog microsomes assessed as compound metabolized after 30 mins; assay type: ADME, Canis lupus familiaris, Microsome; settings: read-out: Drug metabolism; how it was run: as §1
# [19] = Metabolic stability in human microsomes assessed as compound metabolized after 30 mins; assay type: ADME, Microsome; settings: read-out: Drug metabolism; how it was run: as §1
# [20] = Tmax in Sprague-Dawley rat at 1 mg/kg, po; assay type: ADME, organism-based; settings: in vivo
# How it was run: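 Fasted rats given oral doses of 1 mg/kg. […] Bioavailability is calculated against the 1 mg/kg IV group.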
# Rattus norvegicus [21] = assay: Antidiabetic activity in po dosed Zucker fa/fa rat assessed as reduction in blood glucose AUC administered daily for 21 days followed by OGTT at 1 hr after compound dosing and measured 60 mins post glucose challenge by oral glucose tolerance test; assay type: functional
# Cytochrome P450 3A4 = Cytochrome P450 3A4 (Homo sapiens, UniProt P08684); assay: Inhibition of human CYP3A4; assay type: ADME
# Cytochrome P450 3A4, sequence (P08684 whole entry): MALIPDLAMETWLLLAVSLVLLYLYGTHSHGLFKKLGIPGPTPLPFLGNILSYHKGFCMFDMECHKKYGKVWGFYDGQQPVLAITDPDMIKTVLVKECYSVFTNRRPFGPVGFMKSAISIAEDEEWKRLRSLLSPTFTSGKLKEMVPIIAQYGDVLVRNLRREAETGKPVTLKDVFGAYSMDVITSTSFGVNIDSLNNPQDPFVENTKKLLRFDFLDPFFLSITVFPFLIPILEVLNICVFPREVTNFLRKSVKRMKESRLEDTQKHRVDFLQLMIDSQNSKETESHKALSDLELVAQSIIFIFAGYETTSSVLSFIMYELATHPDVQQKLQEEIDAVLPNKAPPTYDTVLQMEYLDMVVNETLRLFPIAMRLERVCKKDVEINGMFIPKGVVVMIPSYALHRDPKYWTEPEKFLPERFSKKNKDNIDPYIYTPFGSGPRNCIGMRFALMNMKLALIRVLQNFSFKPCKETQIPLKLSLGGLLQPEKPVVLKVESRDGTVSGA
# Rattus norvegicus [22] = assay: Antidiabetic activity in Zucker fa/fa rat assessed as reduction in blood glucose AUC at 1 to 10 mg/kg, po administered for 1 day followed by OGTT at 1 hr after compound dosing and measured 60 mins post glucose challenge by oral glucose tolerance test; assay type: functional, organism-based
# How it was run: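 Male Zucker fa/fa rats, 10 weeks old, were dosed orally with 1, 3 or 10 mg/kg, alongside a reference GPR40 agonist as positive control. The OGTT was run 1 h after dosing with a 2 g/kg oral glucose load. Blood glucose was sampled at 0, 10, 20, 40 and 60 min, with the legend also listing 120 min. Glucose AUC was assessed on day 1.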
# [23] = biological target: T3, Free fatty acid receptor 1; assay: Agonist activity at human PK-tagged GPR40 expressed in HEK293 cells assessed as EA-tagged beta-arrestin recruitment after 90 mins in presence of 1 % heat inactivated FBS by beta-galactosidase reporter gene assay; assay type: cell-based
# 3T3-L1 = assay: Induction of adipogenesis in mouse 3T3L1 cells; assay type: functional, cell-based
# How it was run: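 Adipogenesis was assessed in 3T3-L1 cells.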
# [24] = AUC (0 to 24 hrs) in Sprague-Dawley rat at 500 mg/kg, po; assay type: ADME, organism-based; parameters: dose 500 mg/kg, time < 24 hr, route oral; settings: in vivo
smiles,measurement,setting,value
CC#C[C@@H](CC(=O)O)c1ccc(OCc2ccc3nc(-c4c(C)cccc4C)nn3c2)cc1,%max,[1],130%
same,Vd,[2],0.33 L/kg
same,metabolised at 0.5 h,[3],10%
same,K,[4],0.099 h⁻¹
same,AUC(0-t) at 24 h,[5],52.8 µg·h/mL
same,half-life,[6],4.68 h
same,Activity,[7],inactive
same,Activity,[8],inactive
same,half-life,[9],5.49 h
same,Drug metabolism,[10],Metabolite_Detected
same,Cmax,[11],277 µg/mL
same,Cmax,[12],9.9 µg/mL
same,Vd,[13],0.27 L/kg
same,AUC(0-t) at 24 h,[14],27.3 µg·h/mL
same,Activity,[15],inactive
same,EC50,[16],0.011 µM
same,EC50,[17],0.014 µM
same,metabolised at 0.5 h,[18],5%
same,metabolised at 0.5 h,[19],5%
same,Tmax,[20],0.25 h
same,ED90,Rattus norvegicus [21],5 mg/kg
same,IC50,Cytochrome P450 3A4,> 60 µM
same,Activity,Rattus norvegicus [22],Active
same,EC50,[23],0.108 µM
same,Activity,3T3-L1,inactive
same,AUC(0-t) at 24 h,[24],4790 µg·h/mL
